According to ChEMBL document CHEMBL4011636, “Utilization of an Active Site Mutant Receptor for the Identification of Potent and Selective Atypical 5-HT2C Receptor Agonists” (J Med Chem, 2017):

Legend:
Rattus norvegicus [1] = experiment: Antiobesity activity in ad libitum feeding Sprague-Dawley rat model assessed as reduction in food intake at 10 mg/kg, po administered at 60 mins prior to the onset of the dark cycle followed by incubation for first 8 hrs in light cycle and 12 hrs in dark cycle; assay type: functional; set-up: scale not given: the % may be the effect or the level left
Summary of the method: (§1)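 Male Sprague Dawley rats (~225 g; n = 6), trained in operant chambers, dosed orally with compound or vehicle (14% PPG, 1% Tween, 85% water) 60 min before dark onset. Food intake was monitored in individual boxes for 20 h (12 h dark plus first 8 h light). Percent reduction was computed from drug-treated versus vehicle-treated total intake.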

[2] = target: T1, 5-hydroxytryptamine receptor 2C (Homo sapiens) (UniProt P28335); experiment: Intrinsic activity at recombinant human 5-HT2C receptor expressed in HEK293E cells assessed as induction of intracellular Ca2+ levels after 90 secs by Fluo-4-dye based FLIPR assay relative to serotonin; assay type: functional, cell-based; conditions: HEK293
T1 sequence (whole entry): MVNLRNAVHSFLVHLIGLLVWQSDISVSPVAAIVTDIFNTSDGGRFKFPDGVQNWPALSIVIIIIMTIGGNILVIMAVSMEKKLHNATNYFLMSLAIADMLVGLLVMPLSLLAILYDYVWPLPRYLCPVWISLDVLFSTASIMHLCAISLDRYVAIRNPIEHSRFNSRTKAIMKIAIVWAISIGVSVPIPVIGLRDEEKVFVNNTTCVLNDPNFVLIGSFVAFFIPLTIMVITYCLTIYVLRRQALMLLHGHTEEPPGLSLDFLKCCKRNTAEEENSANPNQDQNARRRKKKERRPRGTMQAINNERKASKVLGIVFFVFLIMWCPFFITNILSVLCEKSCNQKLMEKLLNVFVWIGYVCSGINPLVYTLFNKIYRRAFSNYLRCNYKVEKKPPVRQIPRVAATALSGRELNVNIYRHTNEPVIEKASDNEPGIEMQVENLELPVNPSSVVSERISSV
Summary of the method: (§2)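 FLIPR Fluo-4 Ca2+ assay in HEK293E cells stably expressing the human receptor (VNV isoform for 5-HT2C), eleven-point concentration series, 90 s read. Response normalized to 3 μM serotonin on the same plate (defined as IA = 1). Intrinsic activity taken from a four-parameter logistic fit.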

[3] = target: 5-hydroxytryptamine receptor 2A (Homo sapiens, UniProt P28223); experiment: Agonist activity at recombinant human 5-HT2A receptor expressed in HEK293E cells assessed as induction of intracellular Ca2+ levels after 90 secs by Fluo-4-dye based FLIPR assay; assay type: cell-based, HEK293
Summary of the method: (§3)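 HEK293E cells stably expressing human receptor (VNV isoform for 5-HT2C; ~400−795 fmol/mg protein), grown in DMEM with 10% dialyzed FBS and G418. Cells plated at 20 000/well in serum-free DMEM overnight at 37 °C, then loaded 1 h at room temperature with 5 μM Fluo-4 in HBSS/25 mM HEPES. Eleven compound concentrations added on FLIPR, Ca2+ signal read for 90 s. EC50 from a four-parameter logistic fit, at least triplicate.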

[4] = target: T2, 5-hydroxytryptamine receptor 2B (Homo sapiens, UniProt P41595); experiment: Agonist activity at recombinant human 5-HT2B receptor expressed in HEK293E cells assessed as induction of intracellular Ca2+ levels after 90 secs by Fluo-4-dye based FLIPR assay; assay type: cell-based, HEK293; summary of the method: as §3
[5] = Agonist activity at recombinant human 5-HT2C receptor D134A mutant expressed in HEK293E cells assessed as induction of intracellular Ca2+ levels after 90 secs by Fluo-4-dye based FLIPR assay; assay type: cell-based; conditions: HEK293
[6] = target: T3, 5-hydroxytryptamine receptor 2C (Homo sapiens, UniProt P28335); experiment: Agonist activity at recombinant human 5-HT2C receptor expressed in HEK293E cells assessed as induction of intracellular Ca2+ levels after 90 secs by Fluo-4-dye based FLIPR assay; assay type: functional, cell-based, HEK293; summary of the method: as §3
T3 sequence (P28335 whole entry): T1 sequence (whole entry)

[7] = Metabolic stability in rat liver microsomes assessed as parent compound remaining at […] after 10 mins; assay type: ADME, microsome; conditions: read-out: Stability
[8] = Metabolic stability in human liver microsomes assessed as parent compound remaining at […] after 10 mins; assay type: ADME, microsome; conditions: read-out: Stability
Rattus norvegicus [9] = experiment: Antiobesity activity in ad libitum feeding Sprague-Dawley rat model assessed as reduction in food pellet consumption at 10 mg/kg, po administered at 60 mins prior to the onset of the dark cycle followed by incubation for first 8 hrs in light cycle and 12 hrs in dark cycle; assay type: functional; set-up: scale not given: the % may be the effect or the level left; summary of the method: as §1
[10] = Half life in rat microsomes; assay type: ADME, Microsome
[11] = Plasma concentration in Sprague-Dawley rat at 30 mg/kg, po measured at 1 hr post dose by LC/MS-MS analysis; assay type: ADME, organism-based
Summary of the method: (§4)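 Male rats given 30 mg/kg orally in 0.15% docusate sodium/2% PVP-K/97.85% water. Plasma and brain were sampled at a single time point after dosing. Brain was diluted 1:2 (vol/weight) with water before homogenization (dilution factor 3). Concentrations were measured by LC/MS−MS after acetonitrile protein precipitation. Values are the average of three animals; B/P is the brain to plasma ratio.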

[12] = Ratio of drug uptake in Sprague-Dawley rat brain to plasma at 30 mg/kg, po measured at 1 hr post dose by LC/MS-MS analysis; assay type: ADME, organism-based; conditions: read-out: BPR; summary of the method: as §4
[13] = Permeability of compound at pH 5.5 by PAMPA; assay type: physicochemical; conditions: read-out: permeability
[14] = Drug uptake in Sprague-Dawley rat brain at 30 mg/kg, po measured at 1 hr post dose by LC/MS-MS analysis; assay type: ADME, organism-based; conditions: read-out: Drug uptake; summary of the method: as §4
[15] = Protein binding in rat plasma; assay type: ADME, cell-free; conditions: read-out: PPB (converted)
[16] = Permeability of compound at pH 7.4 by PAMPA; assay type: physicochemical; conditions: read-out: permeability
[17] = Permeability across basolateral to apical side in human Caco2 cells; assay type: ADME, cell-based; conditions: Caco-2, read-out: permeability
[18] = Permeability across apical to basolateral side in human Caco2 cells; assay type: ADME, cell-based; conditions: Caco-2, read-out: permeability
[19] = Efflux ratio of permeability across basolateral to apical side in human Caco2 cells; assay type: ADME, cell-based; conditions: Caco-2
[20] = Protein binding in human plasma; assay type: ADME, cell-free; conditions: read-out: PPB (converted)
[21] = Half life in human microsomes; assay type: ADME, Microsome
[22] = target: T2, 5-hydroxytryptamine receptor 2B; experiment: Intrinsic activity at recombinant human 5-HT2B receptor expressed in HEK293E cells assessed as induction of intracellular Ca2+ levels after 90 secs by Fluo-4-dye based FLIPR assay relative to serotonin; assay type: functional, cell-based; conditions: HEK293; summary of the method: as §2
[23] = Ratio of drug uptake in Sprague-Dawley rat brain to plasma at 30 mg/kg, po measured at 2 hrs post dose by LC/MS-MS analysis; assay type: ADME, organism-based; conditions: read-out: BPR; summary of the method: as §4
[24] = Drug uptake in Sprague-Dawley rat brain at 30 mg/kg, po measured at 2 hrs post dose by LC/MS-MS analysis; assay type: ADME, organism-based; conditions: read-out: Drug uptake; summary of the method: as §4
[25] = Plasma concentration in Sprague-Dawley rat at 30 mg/kg, po measured at 2 hrs post dose by LC/MS-MS analysis; assay type: ADME, organism-based; summary of the method: as §4

Sequence of 5-hydroxytryptamine receptor 2A (P28223 whole entry, canonical isoform): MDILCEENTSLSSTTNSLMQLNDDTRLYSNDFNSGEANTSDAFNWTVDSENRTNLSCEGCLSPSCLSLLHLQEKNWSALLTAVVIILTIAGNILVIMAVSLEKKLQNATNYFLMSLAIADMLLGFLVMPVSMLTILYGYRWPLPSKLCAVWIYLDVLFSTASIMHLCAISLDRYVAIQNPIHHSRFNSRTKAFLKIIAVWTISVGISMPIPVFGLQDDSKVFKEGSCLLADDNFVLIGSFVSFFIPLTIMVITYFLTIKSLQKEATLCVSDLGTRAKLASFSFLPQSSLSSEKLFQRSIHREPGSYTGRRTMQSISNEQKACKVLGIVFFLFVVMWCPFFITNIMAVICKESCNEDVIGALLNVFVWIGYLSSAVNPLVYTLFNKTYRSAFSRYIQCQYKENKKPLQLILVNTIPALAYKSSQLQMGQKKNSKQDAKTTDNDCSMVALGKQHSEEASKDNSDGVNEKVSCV
T2 sequence (P41595 whole entry): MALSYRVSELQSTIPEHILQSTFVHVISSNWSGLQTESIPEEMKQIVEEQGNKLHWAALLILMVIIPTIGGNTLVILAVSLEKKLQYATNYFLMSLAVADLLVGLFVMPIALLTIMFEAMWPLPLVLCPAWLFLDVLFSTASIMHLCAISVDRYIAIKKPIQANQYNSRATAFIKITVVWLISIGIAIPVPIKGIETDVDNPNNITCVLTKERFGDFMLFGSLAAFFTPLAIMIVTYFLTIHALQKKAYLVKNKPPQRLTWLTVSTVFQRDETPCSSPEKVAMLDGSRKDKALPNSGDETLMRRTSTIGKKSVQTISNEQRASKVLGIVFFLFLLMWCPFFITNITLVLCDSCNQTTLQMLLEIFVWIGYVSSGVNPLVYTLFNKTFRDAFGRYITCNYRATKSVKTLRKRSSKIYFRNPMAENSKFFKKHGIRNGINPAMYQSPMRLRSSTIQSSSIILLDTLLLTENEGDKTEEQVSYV

| Intrinsic activity [2] | EC50 [3] | EC50 [4] | EC50 [6] | remaining at 10 min [7] | remaining at 10 min [8] | SMILES | other results |
| --- | --- | --- | --- | --- | --- | --- | --- |
| – | – | – | – | – | – | Cc1cc2c(cc1C(F)(F)F)N(C(=O)Nc1ccc(Oc3cccnc3C)nc1)CC2 [SB-243213] | Activity (Rattus norvegicus [1]): 15% |
| 0.8 | > 10000 nM | > 10000 nM | 119 to 128 nM | – | – | O=C(c1csc(-c2cccc(Cl)c2Cl)n1)N1CCOCC1 | EC50 [5]: 2 nM |
| 0.9 | > 10000 nM | > 10000 nM | 17 to 25 nM | 8% | 50% | Cc1nc(-c2cccc3ccccc23)sc1C(=O)N1CCCC(O)CC1 (configuration not stated) | – |
| 1 | > 10000 nM | > 10000 nM | 24 nM | 1% | 24% | Cc1nc(-c2cccc3ccccc23)sc1C(=O)N1CCCCC1 | – |
| 0.8 | > 10000 nM | > 10000 nM | 95 to 115 nM | 6% | 50% | Cc1nc(-c2cccc3ccccc23)sc1C(=O)N1CCOCC1 | – |
| 0.8 | > 10000 nM | > 10000 nM | 12 to 15 nM | 4% | 5% | Cc1nc(-c2cccc3ccccc23)sc1C(=O)N(C)Cc1cccnc1 | – |
| 0.9 | > 10000 nM | > 10000 nM | 14 nM | 7% | 28% | COCCN(C)C(=O)c1sc(-c2cccc3ccccc23)nc1C | – |
| 0.7 | > 10000 nM | > 10000 nM | 369 to 433 nM | 18% | 67% | Cc1cn(-c2cccc3ccccc23)cc1C(=O)N1CCC(CO)CC1 | – |
| – | – | – | – | – | – | Cc1c(C(=O)NN2CCCCC2)nn(-c2ccc(Cl)cc2Cl)c1-c1ccc(Cl)cc1 [RIMONABANT] | Activity (Rattus norvegicus [9]): 27% |
| 0.9 | > 10000 nM | > 10000 nM | 12 nM | 44% | 76% | Cc1[nH]c(-c2cccc3ccccc23)cc1C(=O)N1CCC(CO)CC1 | half-life [10]: 11 min; concentration at 1 h [11]: 1140 nM; Kp at 1 h [12]: 0.2; Papp [13]: 62.4 ×10⁻⁶ cm/s; concentration at 1 h [14]: 202 nM; fraction unbound [15]: 0.075; Papp [16]: 49.2 ×10⁻⁶ cm/s; Papp B→A [17]: 21.9 ×10⁻⁶ cm/s; Papp A→B [18]: 17.2 ×10⁻⁶ cm/s; efflux ratio [19]: 1.3; fraction unbound [20]: 0.017; half-life [21]: 41 min |
| 1 | 151 nM | 3 to 6 nM | 2 nM | – | 8% | CCn1nc(-c2cccc3cccnc23)cc1-c1cccnn1 | Intrinsic activity [22]: 0.2 |
| 0.9 | > 10000 nM | > 10000 nM | 30 to 50 nM | 22% | 67% | Cc1nc(-c2cccc3ccccc23)sc1C(=O)N(C)CCO | – |
| 1 | > 10000 nM | > 10000 nM | 334 to 385 nM | 24% | 58% | Cc1nn(-c2cccc3ccccc23)nc1C(=O)N1CCC(CO)CC1 | – |
| 1 | > 10000 nM | > 10000 nM | 16 nM | 51% | 88% | Cc1nn(-c2cccc3ccccc23)cc1C(=O)N1CCC(CO)CC1 | – |
| 1 | > 10000 nM | > 10000 nM | 68 nM | 15% | 70% | Cc1nc(-c2cccc3ccccc23)sc1C(=O)N1CCc2[nH]cnc2C1 | – |
| 0.9 | > 10000 nM | > 10000 nM | 47 nM | 34% | 84% | Cc1nc(-c2cccc3ccccc23)sc1C(=O)N1CCC(O)CC1 | – |
| 0.8 | > 10000 nM | > 10000 nM | 43 to 123 nM | – | – | Cc1nc(-c2cccc3ccccc23)sc1C(=O)N1CCN(C)CC1 | EC50 [5]: 130 nM |
| 1 | 75 nM | > 10000 nM | 6 nM | 37% | 92% | Cn1nc(-c2cccc3ccccc23)cc1C(=O)N1CCC(CO)CC1 | half-life [10]: 8 min; Kp at 2 h [23]: 0.3; Papp [13]: 58.8 ×10⁻⁶ cm/s; fraction unbound [15]: 0.076; concentration at 2 h [24]: 721 nM; concentration at 2 h [25]: 2480 nM; Papp [16]: 61.3 ×10⁻⁶ cm/s; Papp B→A [17]: 16.8 ×10⁻⁶ cm/s; Papp A→B [18]: 32.3 ×10⁻⁶ cm/s; efflux ratio [19]: 0.5; fraction unbound [20]: 0.023; half-life [21]: 36 min |
| 1 | > 10000 nM | > 10000 nM | 381 to 575 nM | 16% | 62% | Cc1oc(-c2cccc3ccccc23)nc1C(=O)N1CCC(CO)CC1 | – |
| 0.9 | > 10000 nM | > 10000 nM | 63 to 140 nM | 24% | 33% | Cc1nc(-c2cccc3ccccc23)oc1C(=O)N1CCC(CO)CC1 | – |
